Columns and labels:
[1] = Area under the curve for fumarate salt was evaluated in F344 Rats.; type: ADME, organism-based; settings: F344, rat, in vivo
Method in brief: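 Single oral dose of 25 mg/kg to F344 rats; AUC (µg·h/mL) reported as mean ± SEM, n = 3.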

3T3-L1 = experiment: Stimulation of adipogenesis in 3T3-L1 cells is expressed as concentration equivalent to the [ 1-14C] uptake counts after treatment with 0.2 ug/mL troglitazone; type: functional, Mus musculus
Method in brief: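 Mouse 3T3-L1 preadipocytes were grown to confluence on collagen-coated wells, then given differentiation medium (5% FBS, 100 ng/mL insulin, 0.1 mM IBMX, dexamethasone) plus compound (DMSO 0.1% v/v final) for 4 days. This was followed by maintenance medium (5% FBS, insulin) for 2 days. Cells were then pulsed 1 h with 7.4 kBq/mL [1-14C]acetic acid, washed, and counted by scintillation.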

Rattus norvegicus [2] = experiment: Heart wt absolute in two week oral toxicity test in male F344/DuCrj rats after 50 mg/kg dose; type: functional
Method in brief: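 Seven-week-old male rats, n = 5/group, dosed by gavage at 50 mg/kg for 2 weeks as a suspension in 0.5% carboxymethylcellulose sodium in water; controls received vehicle alone. At termination rats were ether-anaesthetized and exsanguinated via the abdominal aorta, and the heart was excised and weighed. Relative weight = absolute weight/100 g final body weight. Mean ± SE; Student's t-test against control.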

Rattus norvegicus [3] = experiment: Relative wt in two week oral toxicity test in male F344/DuCrj rats after 50 mg/kg dose; type: functional
Method in brief: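 Seven-week-old male F344/DuCrj rats, n = 5/group; compound suspended in 0.5% carboxymethylcellulose sodium in water, given by gavage at 50 mg/kg for 2 weeks; controls got vehicle alone. At termination, ether anaesthesia and exsanguination via abdominal aorta; heart and major organs excised and weighed. Relative weight = organ weight/100 g final body weight; mean ± SE, Student's t-test vs control.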

[4] = The hypoglycemic activity in diabetic KK mice, activity expressed as % decrease in blood glucose (21h); type: functional, Mus musculus
Method in brief: (§1)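 Nonfasting diabetic KK mice, n = 3, received 1 mg/kg immediately after the first blood sampling and again 18 h later. Tail-vein plasma was taken 18 and 21 h after the first dose, and glucose was measured. Activity (%) = (control PG − treated PG)/control PG × 100; mean ± SEM.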

[5] = The hypoglycemic activity in diabetic KK mice, activity expressed as % decrease in blood glucose (18 h); type: functional, Mus musculus; method in brief: as §1

COc1ccc2nc(COc3ccc(CC4SC(=O)NC4=O)cc3)n(C)c2n1.O=C(O)/C=C/C(=O)O (centres undefined)
AUC [1]: 36400 ng·h/mL

Cn1c(COc2ccc(CC3SC(=O)NC3=O)cc2)nc2cccnc21 (centres undefined)
EC (3T3-L1): 0.13 µM
Absolute heart weight, % of control (Rattus norvegicus [2]): 128%
Heart weight absolute (Rattus norvegicus [2]): 0.78 g
Control (Rattus norvegicus [3]): 116%
Relative (Rattus norvegicus [3]): 0.36 g %
Decrease [4]: 27.6%

CCn1c(COc2ccc(CC3SC(=O)NC3=O)cc2)nc2cccnc21 (centres undefined)
EC (3T3-L1): 1.07 µM
Decrease [5]: -19.5%
Decrease [4]: 2.4%

O=C1NC(=O)C(Cc2ccc(OCc3cn4ccccc4n3)cc2)S1 (centres undefined)
EC (3T3-L1): 5.09 µM
Decrease [5]: 5.9%
Decrease [4]: 12.7%

CN(CCOc1ccc(CC2SC(=O)NC2=O)cc1)c1ccccn1 (centres undefined) [ROSIGLITAZONE]
EC (3T3-L1): 0.09 µM
Absolute heart weight, % of control (Rattus norvegicus [2]): 119%
Heart weight absolute (Rattus norvegicus [2]): 0.76 g
Control (Rattus norvegicus [3]): 113%
Relative (Rattus norvegicus [3]): 0.36 g %
Decrease [5]: 21.7%
Decrease [4]: 14.6%

Cn1c(COc2ccc(CC3SC(=O)NC3=O)cc2)nc2cc(Cl)cnc21 (centres undefined)
EC (3T3-L1): 0.16 µM
Decrease [4]: 49.7%

CCOc1ccc2nc(COc3ccc(CC4SC(=O)NC4=O)cc3)n(C)c2n1 (centres undefined)
EC (3T3-L1): 0.078 µM
Decrease [5]: 29.7%
Decrease [4]: 23.6%

Cn1c(COc2ccc(CC3SC(=O)NC3=O)cc2)nc2cc(C(F)(F)F)cnc21 (centres undefined)
EC (3T3-L1): 0.073 µM
Decrease [5]: -0.7%
Decrease [4]: -26.4%

CC(C)Oc1ccc2nc(COc3ccc(CC4SC(=O)NC4=O)cc3)n(C)c2n1 (centres undefined)
EC (3T3-L1): 0.075 µM
Decrease [5]: 14.6%
Decrease [4]: -0.2%

O=C1NC(=O)C(Cc2ccc(OCc3nc4ccc[nH]c-4n3)cc2)S1 (centres undefined)
EC (3T3-L1): 8.18 µM
Decrease [5]: 13.9%
Decrease [4]: 7.4%

O=C1NC(=O)C(Cc2ccc(OCc3nc4cccnc4n3Cc3ccc(-c4ccccc4)cc3)cc2)S1 (centres undefined)
EC (3T3-L1): 0.92 µM
Decrease [5]: 3.8%
Decrease [4]: 11.4%

Cn1c(CCOc2ccc(CC3SC(=O)NC3=O)cc2)nc2cccnc21 (centres undefined)
EC (3T3-L1): 0.65 µM
Decrease [5]: -5.6%
Decrease [4]: 13%

Cn1c(COc2ccc(CC3SC(=O)NC3=O)cc2)nc2cc(Br)cnc21 (centres undefined)
EC (3T3-L1): 0.34 µM
Decrease [4]: 6.2%

Cn1c(COc2ccc(CC3SC(=O)NC3=O)cc2)nc2ccc(Cl)nc21 (centres undefined)
EC (3T3-L1): 0.0009 µM
Absolute heart weight, % of control (Rattus norvegicus [2]): 123%
Heart weight absolute (Rattus norvegicus [2]): 0.74 g
Control (Rattus norvegicus [3]): 116%
Relative (Rattus norvegicus [3]): 0.37 g %
Decrease [4]: 47.6%

Cn1c(COc2ccc(CC3SC(=O)NC3=O)cc2)nc2ccc(OCc3ccccc3)nc21 (centres undefined)
EC (3T3-L1): 0.067 µM
Decrease [5]: 20.3%
Decrease [4]: 18.8%

O=C1NC(=O)C(Cc2ccc(OCc3nc4cccnc4n3-c3ccccc3)cc2)S1 (centres undefined)
EC (3T3-L1): 2.56 µM
Decrease [5]: 3.9%
Decrease [4]: -3.4%

Cc1cc(C)c2nc(COc3ccc(CC4SC(=O)NC4=O)cc3)n(C)c2n1 (centres undefined)
EC (3T3-L1): 0.22 µM
Decrease [5]: 9.5%
Decrease [4]: 9.5%

Cn1c(COc2ccc(CC3SC(=O)NC3=O)cc2)nc2ccc(O)nc21 (centres undefined)
EC (3T3-L1): 1.98 µM
Decrease [5]: -30.6%
Decrease [4]: -3.2%

Cc1ccnc2c1nc(COc1ccc(CC3SC(=O)NC3=O)cc1)n2C (centres undefined)
EC (3T3-L1): 0.37 µM
Decrease [5]: -18.2%
Decrease [4]: -6.9%

COc1ccc2nc(COc3ccc(CC4SC(=O)NC4=O)cc3)n(C)c2n1 (centres undefined)
EC (3T3-L1): 0.08 µM
AUC [1]: 11900 ng·h/mL
Decrease [5]: 3.6%
Decrease [4]: 2.9%

Cn1c(COc2ccc(CC3SC(=O)NC3=O)cc2)nc2ccc(-c3ccccc3)nc21 (centres undefined)
EC (3T3-L1): 0.36 µM
Decrease [5]: 15.5%
Decrease [4]: 38.1%

Cn1c(COc2ccc(CC3SC(=O)NC3=O)cc2)nc2ccc(Sc3ccccc3)nc21 (centres undefined)
EC (3T3-L1): 0.067 µM
Decrease [5]: -21.2%
Decrease [4]: 14.7%

Cn1c(Oc2ccc(CC3SC(=O)NC3=O)cc2)nc2cccnc21 (centres undefined)
EC (3T3-L1): 1.35 µM
Decrease [5]: -7%
Decrease [4]: 3.6%

O=C1NC(=O)C(Cc2ccc(OCc3nc4cccnc4n3Cc3ccc(Cl)cc3)cc2)S1 (centres undefined)
EC (3T3-L1): 0.71 µM
Decrease [4]: -8.5%

Cn1c(CCCOc2ccc(CC3SC(=O)NC3=O)cc2)nc2cccnc21 (centres undefined)
EC (3T3-L1): 0.081 µM
Decrease [5]: -3%
Decrease [4]: -9.3%

COc1ccc2nc(COc3ccc(CC4SC(=O)NC4=O)cc3)n(C)c2n1.Cl (centres undefined)
EC (3T3-L1): 0.11 µM
AUC [1]: 141000 ng·h/mL
Absolute heart weight, % of control (Rattus norvegicus [2]): 111%
Heart weight absolute (Rattus norvegicus [2]): 0.68 g
Control (Rattus norvegicus [3]): 106%
Relative (Rattus norvegicus [3]): 0.33 g %
Decrease [5]: 14.8%
Decrease [4]: 1%

Source: ChEMBL document CHEMBL1133611, “Molecular design, synthesis, and hypoglycemic activity of a series of thiazolidine-2,4-diones” (J Med Chem, 2000)
